# In ChEMBL document CHEMBL1811805, “Molecular factors governing inhibition of arylimidamides against Leishmania: conservative computational modeling to improve chemotherapies” (Bioorg Med Chem, 2011):
# Tests used:
# Leishmania donovani = assay: Antileishmanial activity against Leishmania donovani axenic amastigotes after 3 days by tetrazolium dye based spectrophotometric analysis at pH 5.5; format: functional, organism-based; conditions: 72 h
# In short: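 Ld1s axenic amastigote-like L. donovani grown in potassium-based medium, pH 5.5, 37 °C; exposed to compounds for three days; tetrazolium dye added and read spectrophotometrically. IC50 (μM) averaged with standard errors, n ≥ 3.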
# Leishmania amazonensis = assay: Antileishmanial activity against beta-lactamase transfected Leishmania amazonensis promastigotes infected in macrophages after 72 hrs by spectrophotometric analysis; format: functional, organism-based
# In short: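 Macrophages plated and adhered overnight; infected with β-lactamase-transfected L. amazonensis promastigotes (MOI 5:1) overnight; compounds added for 72 hours at 34 °C; nitrocefin in lysis buffer added for 3 to 5 hours further; absorbance read at 490 nm. IC50 (μM) averaged with standard errors, n ≥ 3.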
Compound,IC50 (Leishmania donovani),IC50 (Leishmania amazonensis)
COc1ccc(C(=N)Nc2ccc(-c3ccc(-c4ccc(NC(=N)c5ccc(OC)cn5)cc4OC(C)C)o3)c(OC(C)C)c2)nc1,1 µM,0.13 µM
CC(C)Oc1cc(NC(=N)c2ccc(Br)cn2)ccc1-c1ccc(-c2ccc(NC(=N)c3ccc(Br)cn3)cc2OC(C)C)o1,28 µM,> 10 µM
CC(C)N1CCC(Oc2cc(NC(=N)c3ccccn3)ccc2-c2ccc(-c3ccc(NC(=N)c4ccccn4)cc3OC3CCN(C(C)C)CC3)o2)CC1,28 µM,2.1 µM
N=C(Nc1ccc(-c2ccc(-c3ccc(NC(=N)c4ccc(Cl)cn4)cc3OC3CCCC3)o2)c(OC2CCCC2)c1)c1ccc(Cl)cn1,> 100 µM,> 10 µM
N=C(Nc1ccc(-c2ccc(-c3ccc(NC(=N)c4ccc(Br)cn4)cc3OC3CCCC3)o2)c(OC2CCCC2)c1)c1ccc(Br)cn1,> 100 µM,> 10 µM
CC(C)COc1cc(NC(=N)c2ccccn2)ccc1-c1ccc(-c2ccc(NC(=N)c3ccccn3)cc2OCC(C)C)o1,1.1 µM,0.095 µM
CC(C)Oc1cc(NC(=N)c2ccc(N3CCCC3)cn2)ccc1-c1ccc(-c2ccc(NC(=N)c3ccc(N4CCCC4)cn3)cc2OC(C)C)o1,1.9 µM,0.27 µM
COc1cccc(C(=N)Nc2ccc(-c3ccc(-c4ccc(NC(=N)c5cccc(OC)n5)cc4OC(C)C)o3)c(OC(C)C)c2)n1,4.5 µM,2.7 µM
CC(C)COc1cc(NC(=N)c2c[nH]cn2)ccc1-c1ccc(-c2ccc(NC(=N)c3c[nH]cn3)cc2OCC(C)C)o1,23 µM,> 10 µM
CC(C)COc1cc(NC(=N)c2ccc(Br)cn2)ccc1-c1ccc(-c2ccc(NC(=N)c3ccc(Br)cn3)cc2OCC(C)C)o1,> 50 µM,> 10 µM
CC(C)COc1cc(NC(=N)c2ncccn2)ccc1-c1ccc(-c2ccc(NC(=N)c3ncccn3)cc2OCC(C)C)o1,2.4 µM,0.49 µM
CC(=N)Nc1ccc(-c2ccc(-c3ccc(NC(C)=N)cc3OC3CCCC3)o2)c(OC2CCCC2)c1,41 µM,4.7 µM
CC(C)Oc1cc(NC(=N)c2cccnn2)ccc1-c1ccc(-c2ccc(NC(=N)c3cccnn3)cc2OC(C)C)o1,1.1 µM,1.1 µM
CC(C)Oc1cc(NC(=N)c2csc(N)n2)ccc1-c1ccc(-c2ccc(NC(=N)c3csc(N)n3)cc2OC(C)C)o1,21 µM,1.7 µM
CC(=O)Nc1nc(C(=N)Nc2ccc(-c3ccc(-c4ccc(NC(=N)c5csc(NC(C)=O)n5)cc4OC(C)C)o3)c(OC(C)C)c2)cs1,> 100 µM,0.22 µM
CC(C)Oc1cc(NC(=N)c2ccc(N)cn2)ccc1-c1ccc(-c2ccc(NC(=N)c3ccc(N)cn3)cc2OC(C)C)o1,0.82 µM,0.64 µM
CC(=O)N(C)c1nc(C(=N)Nc2ccc(-c3ccc(-c4ccc(NC(=N)c5csc(N(C)C(C)=O)n5)cc4OC(C)C)o3)c(OC(C)C)c2)cs1,3.6 µM,0.81 µM
CNc1nc(C(=N)Nc2ccc(-c3ccc(-c4ccc(NC(=N)c5csc(NC)n5)cc4OC(C)C)o3)c(OC(C)C)c2)cs1,1.3 µM,0.3 µM
CC(C)CCOc1cc(NC(=N)c2ccccn2)ccc1-c1ccc(-c2ccc(NC(=N)c3ccccn3)cc2OCCC(C)C)o1,5.1 µM,> 10 µM
CC(C)(C)CCOc1cc(NC(=N)c2ccccn2)ccc1-c1ccc(-c2ccc(NC(=N)c3ccccn3)cc2OCCC(C)(C)C)o1,28 µM,> 10 µM
CC(C)CCOc1cc(NC(=N)c2ncccn2)ccc1-c1ccc(-c2ccc(NC(=N)c3ncccn3)cc2OCCC(C)C)o1,7.9 µM,0.32 µM
Cc1cc(NC(=N)c2ccccn2)ccc1-c1ccc(-c2ccc(NC(=N)c3ccccn3)cc2C)o1,0.67 µM,0.29 µM
N=C(Nc1ccc(-c2cc(-c3ccccc3)c(-c3ccc(NC(=N)c4ccccn4)cc3)o2)cc1)c1ccccn1,1.7 µM,0.11 µM
N=C(Nc1ccc(-c2ccc(-c3ccc(NC(=N)c4ccccn4)cc3Cl)o2)c(Cl)c1)c1ccccn1,2 µM,0.56 µM
COc1cc(NC(=N)c2ccccn2)ccc1-c1ccc(-c2ccc(NC(=N)c3ccccn3)cc2OC)o1,0.53 µM,0.37 µM
Cc1ccc(C(=N)Nc2ccc(-c3ccc(-c4ccc(NC(=N)c5ccc(C)cn5)cc4C)o3)c(C)c2)nc1,0.84 µM,0.16 µM
N=C(Nc1ccc(-c2ccc(-c3ccc(NC(=N)c4ccccn4)cc3)o2)cc1)c1ccccn1,1.6 µM,0.53 µM
